An excerpt weighted towards active compounds, which were near 2.1% of everything screened.
MEKK3 PB1 HTS = MEKK3-MEK5 PB1 interaction, increase or decrease; 290,000 compounds, 1.4% hits; Q99759; binding response (% of control), % at 10 µM; bead-based flow cytometry, Alexa488-MEK5 binding to MEKK3; actives lie on both sides; 0 = blocked by unlabeled MEK5, 100 = vehicle;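 active = binding response more than 3 SD above or below the average of its plate-row segment, actives on both sides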;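 note: Alexa488 bead fluorescence after subtracting the streptavidin-only scavenger bead signal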
STK33 kinase inh = inhibitors of human STK33 kinase; inhibition, % at 10 µM; purified STK33, MBP phosphorylation, ADP-Glo luminescence; 320,000 compounds, 0.073% hits;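 active = inhibition at or above 25%, using the most active replicate where run in duplicate; inactive = inhibition below 25%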
Target sequence (Q9BYT3 whole entry, looked up): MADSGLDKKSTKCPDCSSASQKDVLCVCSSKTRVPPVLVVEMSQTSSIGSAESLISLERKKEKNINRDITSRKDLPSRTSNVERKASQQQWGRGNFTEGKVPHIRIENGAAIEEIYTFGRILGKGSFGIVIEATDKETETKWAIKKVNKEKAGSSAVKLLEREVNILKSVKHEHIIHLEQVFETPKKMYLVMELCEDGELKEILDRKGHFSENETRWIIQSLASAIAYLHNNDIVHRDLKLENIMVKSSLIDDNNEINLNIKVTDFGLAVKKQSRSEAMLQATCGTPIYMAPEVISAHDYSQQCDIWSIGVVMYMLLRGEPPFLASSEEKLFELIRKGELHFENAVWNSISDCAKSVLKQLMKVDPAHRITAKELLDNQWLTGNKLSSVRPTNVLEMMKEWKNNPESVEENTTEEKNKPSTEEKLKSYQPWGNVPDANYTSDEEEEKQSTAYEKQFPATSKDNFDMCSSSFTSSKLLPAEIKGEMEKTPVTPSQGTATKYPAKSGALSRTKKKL
GSK3A inh = blocks human GSK-3 alpha kinase; ADP-Glo luminescence, 60 min; inhibition, % at 10 µM; AID 2650; P49840; 320,000 compounds, 0.1% hits;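 active = more than half of replicates show inhibition above 20%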;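 note: GST-tagged GSK-3 alpha with peptide substrate and 25 µM ATP; 0% = DMSO neutral wells and 100% = GW8510 positive control wells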
MEKK2 WT-MEK5 = raises or lowers MEK5 binding to wildtype human MEKK2 PB1 domain; Q9Y2U5; bead flow cytometry, Alexa488-MEK5 binding to MEKK2 WT; actives lie on both sides; binding response (% of control), % at 10 µM; 290,000 compounds, 1.1% hits; AID 1531; in the data active = binding response below about 67% or above about 130%
MEKK2 mut-MEK5 = signal of MEK5 binding to mutant human MEKK2 PB1 domain; 290,000 compounds, 0.35% hits; percent response, % at 10 µM; AID 1530; bead flow cytometry, Alexa488-MEK5 binding to MEKK2 mutant; in the data active = percent response above about 24%, passing the limit was not always enough
GSK3beta inhib = human GSK3beta kinase inhibition | P49841 | GST-GSK3beta kinase, ADP-Glo luminescence, 60 min; hits give low values | activity score (negative = inhibition), % at 10 µM | 300,000 compounds, 0.038% hits | AID 2097;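 active = more than half of replicate wells score below -50%, meaning over 50% inhibition versus plate controls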;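 note: 0% = median DMSO wells and -100% = median GW8510 positive control wells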
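Test system: GST-tagged human GSK3beta kinase, cell-free; evaluation: activity score scaled between in-plate DMSO and GW8510 controls; measured by: ADP-Glo luminescence; incubation: 60 min reaction, RT; benchmarks: DMSO and 20 µM GW8510; reagent: peptide substrate plus 25 µM ATP (final); medium: Tris/MgCl2 kinase buffer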
MEKK2wt confirm = raises or lowers MEK5 binding to wildtype human MEKK2, retest | shares compounds with MEKK3 PB1 HTS | bead flow cytometry, Alexa488-MEK5 binding to MEKK2 WT; actives lie on both sides | binding response (% of control), % at 10 µM | 5,900 compounds, 2.4% hits; in the data active = binding response below about 16% or above about 210%; inactive = in between
MEKK2mut confirm = signal of MEK5 binding to mutant human MEKK2, retest; percent response, % at 10 µM; bead flow cytometry, Alexa488-MEK5 binding to MEKK2 mutant; shares compounds with MEKK3 PB1 HTS; 5,900 compounds, 2% hits; in the data active = percent response mostly above about 71%, no sharp cut-off; inactive = mostly below about 38%;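 note: higher means compound restores mutant binding toward wildtype level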
MEKK3-MEK5 inh = MEKK3-MEK5 PB1 inhibition, single concentration confirmation; shares compounds with MEKK3 PB1 HTS; bead flow cytometry, Alexa488-MEK5 binding to MEKK3; hits give low values; binding response (% of control), % at 10 µM; 5,900 compounds, 1.8% hits; AID 1894;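 active = binding response below 72% of control, or above a set upper limit, though filed actives all read lower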;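 note: 100% = DMSO only wells and 0% = binding blocked by excess unlabeled MEK5; lower values mean stronger disruption of MEK5 binding to MEKK3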
* marks the source's active call; other numbers are inactive results; [ ] = dose if it differs, or a comment.

Screening Cc1ccccc1OCCn1cc(/C=C(\C#N)C(=O)NCc2ccco2)c2ccccc21 returned MEKK3 PB1 HTS 75*[inhibitor], STK33 kinase inh -1, GSK3A inh 0, MEKK2 WT-MEK5 67, MEKK2 mut-MEK5 -2, GSK3beta inhib -1, MEKK2wt confirm 101, MEKK2mut confirm -2 and MEKK3-MEK5 inh 103.
Cc1ccc2c(c1)c1c3n2CCN(CC(O)CNC(C)C)C3CCC1 (stereo not given) was read as MEKK3 PB1 HTS 107, STK33 kinase inh 9, GSK3A inh 8, MEKK2 WT-MEK5 169*, MEKK2 mut-MEK5 12, MEKK2wt confirm 119, MEKK2mut confirm 4 and MEKK3-MEK5 inh 98.
For COc1cc(O)c(C(CCN2CCOCC2)c2ccc(N(C)C)cc2)c(OC)c1 (stereo not given) the results were MEKK3 PB1 HTS 90, STK33 kinase inh 0, MEKK2 WT-MEK5 90, MEKK2 mut-MEK5 10 and GSK3beta inhib -1.
COc1ccc(CNCCC(c2ccc(OC)cc2)c2ccccc2OC)cc1 (stereo not given) was read as MEKK3 PB1 HTS 106, STK33 kinase inh 0, GSK3A inh 0, MEKK2 WT-MEK5 147*, MEKK2 mut-MEK5 21, GSK3beta inhib 2, MEKK2wt confirm 149, MEKK2mut confirm 41 and MEKK3-MEK5 inh 104.
`COc1nc(N(C)C)nc(-n2nnc(C(C)=O)c2C)n1` gave MEKK3 PB1 HTS 2.0*[inhibitor], STK33 kinase inh -1, GSK3A inh -1, MEKK2 WT-MEK5 1.0*[inhibitor], MEKK2 mut-MEK5 -42, GSK3beta inhib 1, MEKK2wt confirm 95, MEKK2mut confirm -8 and MEKK3-MEK5 inh 97.
`COc1cccc(CN(C)C(=O)/C=C/c2ccc(S(=O)(=O)N3CCCCCC3)cc2)c1` gave MEKK3 PB1 HTS 98, STK33 kinase inh -1, GSK3A inh -2, MEKK2 WT-MEK5 103, MEKK2 mut-MEK5 4 and GSK3beta inhib 5.
Cc1nn(-c2ccccc2)nc1-c1nnc(-c2ccc(C(F)(F)F)cc2)o1 was read as MEKK3 PB1 HTS 94, STK33 kinase inh -1, GSK3A inh -4, MEKK2 WT-MEK5 95, MEKK2 mut-MEK5 -17 and GSK3beta inhib 3.
For O=C(COC(=O)C1(c2cccc(F)c2)CCCC1)NCc1cccs1 the results were MEKK3 PB1 HTS 102, STK33 kinase inh 1, GSK3A inh 0, MEKK2 WT-MEK5 95, MEKK2 mut-MEK5 -1 and GSK3beta inhib -4.
For CCOc1ccc(S(=O)(=O)Nc2cccc(C(=O)NCC(C)(C)N3CCOCC3)c2)cc1 the results were STK33 kinase inh -2, GSK3A inh -1 and GSK3beta inhib -2.
Screening Nc1ccc(CN2CCCCCC2)cc1 returned MEKK3 PB1 HTS 116, STK33 kinase inh 0, GSK3A inh 1, MEKK2 WT-MEK5 136*, MEKK2 mut-MEK5 13, GSK3beta inhib 2, MEKK2wt confirm 41, MEKK2mut confirm -20 and MEKK3-MEK5 inh 81.
O=C(Nc1ccc(SC(F)F)cc1)C12CCC(CC1)C2 was read as MEKK3 PB1 HTS 134*, STK33 kinase inh 0, GSK3A inh -2, MEKK2 WT-MEK5 104, MEKK2 mut-MEK5 0, GSK3beta inhib 0, MEKK2wt confirm 78, MEKK2mut confirm -13 and MEKK3-MEK5 inh 87.
Screening C#CCOCCOCCOCCNc1nc(N2CCN(C(=O)[C@H](CCC(=O)O)n3cc(C(N)CC(C)C)nn3)CC2)nc(N2CCN(C(=O)[C@H](Cc3ccc(O)cc3)n3cc(C(N)CC(C)C)nn3)CC2)n1 (stereo not given in full) returned MEKK3 PB1 HTS 105, STK33 kinase inh -1, GSK3A inh -6, MEKK2 WT-MEK5 110, MEKK2 mut-MEK5 9 and GSK3beta inhib 3.
